Here are results for 39 compounds from ChEMBL document CHEMBL4033778, “Species-Selective Pyrimidineamine Inhibitors of Trypanosoma brucei S-Adenosylmethionine Decarboxylase” (J Med Chem, 2018).

Experiment [1] addresses T1, S-adenosylmethionine decarboxylase proenzyme (Homo sapiens, UniProt P17707).
T1 sequence (P17707 whole entry): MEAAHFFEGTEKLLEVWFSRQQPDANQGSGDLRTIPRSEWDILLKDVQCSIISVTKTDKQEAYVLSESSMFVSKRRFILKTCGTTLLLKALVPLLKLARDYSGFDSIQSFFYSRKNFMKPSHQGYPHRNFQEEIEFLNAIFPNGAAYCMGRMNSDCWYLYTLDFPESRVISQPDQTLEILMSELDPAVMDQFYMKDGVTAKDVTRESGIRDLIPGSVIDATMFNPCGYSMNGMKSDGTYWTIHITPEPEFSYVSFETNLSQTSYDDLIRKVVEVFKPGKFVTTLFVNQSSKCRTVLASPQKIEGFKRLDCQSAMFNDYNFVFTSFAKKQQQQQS
The experiment can be described thus: Inhibition of recombinant human N-terminal His6-tagged AdoMetDC expressed in Escherichia coli BL21/DE3 cells at pH 7.2 by RapidFire-MS-based enzyme activity assay.

Experiment [2] in a line: Inhibition of recombinant Trypanosoma brucei N-terminal His6-tagged AdoMetDC/prozyme hetrodimer expressed in Escherichia coli BL21/DE3 cells at pH 7.2 by RapidFire-MS-based enzyme activity assay.
In experiment [3] the target is T2, S-adenosylmethionine decarboxylase proenzyme (Trypanosoma brucei brucei) (UniProt P50244).
T2 sequence (whole entry): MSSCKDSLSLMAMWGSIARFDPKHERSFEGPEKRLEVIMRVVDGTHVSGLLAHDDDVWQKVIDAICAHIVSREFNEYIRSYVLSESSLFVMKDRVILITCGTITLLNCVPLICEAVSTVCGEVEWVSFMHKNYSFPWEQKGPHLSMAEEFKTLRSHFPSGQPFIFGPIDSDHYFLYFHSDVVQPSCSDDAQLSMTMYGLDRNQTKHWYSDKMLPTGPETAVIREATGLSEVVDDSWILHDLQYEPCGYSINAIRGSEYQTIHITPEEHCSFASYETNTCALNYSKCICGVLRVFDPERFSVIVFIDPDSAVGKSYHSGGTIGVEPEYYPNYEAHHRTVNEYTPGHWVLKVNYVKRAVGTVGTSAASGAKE
The experiment can be described thus: Inhibition of AdoMetDC in bloodstream form Trypanosoma brucei brucei Lister 427 assessed as increase in prozyme level at 1.5 times EC50 after 24 hrs by Western blot method.

Experiment [4] deals with Trypanosoma brucei. The experiment can be described thus: Inhibition of recombinant Trypanosoma brucei N-terminal His6-tagged AdoMetDC/prozyme hetrodimer expressed in Escherichia coli BL21/DE3 cells at 180 uM at pH 7.2 by RapidFire-MS-based enzyme activity assay. A digest of the protocol: (§1)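 Steady-state decarboxylation of S-adenosyl-L-methionine by purified TbAdoMetDC/prozyme at pH 7.2; decarboxylated AdoMet product read by RapidFire–MS. Inhibitor added from DMSO to 2% final DMSO. Percent inhibition reported at the top tested concentration when mean inhibition stayed below 50%; triplicate.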

For experiment [5], the system named is Trypanosoma brucei brucei. The experiment in a line: Antitrypanosomal activity against bloodstream form Trypanosoma brucei brucei Lister 427 after 48 hrs by CellTiter-Glo assay. Conditions: Lister 427, 48 h. Format: functional. In outline: (§2)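 Bloodstream-form parasites grown in HMI-19 with fetal bovine serum, exposed 48 h to a 3-fold serial dilution (0.0038–25 μM or 0.015–100 μM final; 0.1% DMSO vehicle). Cell density read by ATP bioluminescence (CellTiter-Glo). Triplicate; EC50 from normalized response vs log concentration fit, bottom fixed at 0, Hill slope fixed at –8 when curve steepness gave ambiguous fit. Percent inhibition given at top concentration when <50%.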

Experiment [6] has as its target T3, S-adenosylmethionine decarboxylase proenzyme (Homo sapiens) (UniProt P17707).
T3 sequence (whole entry): T1 sequence (P17707 whole entry)
The experiment can be described thus: Inhibition of recombinant human N-terminal His6-tagged AdoMetDC expressed in Escherichia coli BL21/DE3 cells at 180 uM at pH 7.2 by RapidFire-MS-based enzyme activity assay.

Experiment [7] has as its system Trypanosoma brucei. The experiment can be described thus: Inhibition of recombinant Trypanosoma brucei N-terminal His6-tagged AdoMetDC/prozyme hetrodimer expressed in Escherichia coli BL21/DE3 cells at 21 uM at pH 7.2 by RapidFire-MS-based enzyme activity assay. A digest of the protocol:
as §1

For experiment [8], the target named is T3, S-adenosylmethionine decarboxylase proenzyme (Homo sapiens). The experiment can be described thus: Inhibition of recombinant human N-terminal His6-tagged AdoMetDC expressed in Escherichia coli BL21/DE3 cells at 63 uM at pH 7.2 by RapidFire-MS-based enzyme activity assay.
Experiment [9] has as its system Trypanosoma brucei brucei. The experiment can be described thus: Antitrypanosomal activity against blood stream form Trypanosoma brucei brucei Lister 427 at 25 uM after 48 hrs by CellTiter-Glo assay. The format is functional. In outline: as §2
In general terms: In ATP-based viability assays light output follows the ATP content of the culture.

The nature of experiment [10]: Inhibition of recombinant Trypanosoma brucei N-terminal His6-tagged AdoMetDC/prozyme hetrodimer expressed in Escherichia coli BL21/DE3 cells at pH 6.8 by RapidFire-MS-based enzyme activity assay.
Experiment [11] can be described thus: Selectivity ratio of IC50 for recombinant human N-terminal His6-tagged AdoMetDC expressed in Escherichia coli BL21/DE3 cells to IC50 for recombinant Trypanosoma brucei N-terminal His6-tagged AdoMetDC/prozyme hetrodimer expressed in Escherichia coli BL21/DE3 cells. A digest of the protocol: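 Both enzymes assayed at pH 7.2 by RapidFire–MS, monitoring decarboxylated AdoMet. Inhibitor run as a 3-fold dilution series from 0.01 to 180 μM final, with 2% DMSO final. Data normalized to 0.5 μM Genz-644131 as full inhibition. IC50 fitted with bottom fixed at 0 and Hill slope fixed at −1, triplicate. Ratio is human IC50 over parasite IC50.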

Experiment [12] has as its system Trypanosoma brucei. The experiment in a line: Inhibition of recombinant Trypanosoma brucei N-terminal His6-tagged AdoMetDC/prozyme hetrodimer expressed in Escherichia coli BL21/DE3 cells at 63 uM at pH 7.2 by RapidFire-MS-based enzyme activity assay. In outline:
as §1

Calls of active or inactive are those of the source. No cut-off for these calls is given here.

The term IC50 denotes the point on the concentration scale where inhibition reaches its midpoint. In general, inhibition refers to how much of the control response was suppressed. Regarding `Nc1nc(Cl)cc(Nc2cc(Cl)cc(Cl)c2)n1`, the 50% inhibitory concentration (IC50) in [1] and in [2] was above 180 µM throughout. Further, the inhibition result in experiment [3] is “inactive”.

With `Cc1cc(N)cc(Nc2cc(Cl)cc(Cl)c2)n1`, in [1], the IC50 was above 180 µM. For the same compound, the inhibition in experiment [4] was found to be 24%.

Turning to `C=CCOc1cc(Br)cc(Nc2cc(C)nc(N)n2)c1`, the figures for the IC50 in experiment [5] and in [2] were 4.4 µM and 4.5 µM, respectively. Further, in experiment [6], the inhibition amounted to 28%.

Turning to `Cc1cc(Nc2cc(Cl)cc(-c3cncs3)c2)nc(N)n1`, the IC50 in experiment [1] is above 21 µM. The inhibition in [7] turned out to be 42%.

With `Cc1cc(Nc2cc(Cl)cc(-c3ccccc3)c2)nc(N)n1`, the IC50 in experiment [2] stood at 3.3 µM. Moreover, the inhibition in experiment [8] was 30%.

As to `Cc1cc(Nc2ccc(Cl)cc2)nc(N)n1`, the IC50 in [1] and in experiment [2] was above 180 µM in each case. In experiment [9], this compound had an Activity of 28%.

Take `Cc1cc(Nc2cc(Cl)cc(-c3ccoc3)c2)nc(N)n1`: the IC50 came out at 7.1 µM in experiment [5] and 7.4 µM in experiment [2]. The inhibition in [6] was determined as 30%.

In the case of `Nc1cc(Nc2cc(Cl)cc(Cl)c2)nc(N)n1`, the IC50 in experiment [10] was 5.8 µM; in experiment [1], above 180 µM; in experiment [2], 48 µM.

Consider `Cc1cc(Nc2ccc(Br)cc2F)nc(N)n1`, for which the IC50 in [1] and in [2] was above 180 µM throughout. Moreover, the Activity in [9] was found to be 25%.

Take `Cc1cc(Nc2cccc(Cl)c2)nc(N)n1`: the IC50 in experiment [1] was above 180 µM. Further, the inhibition in experiment [4] stood at 35%.

For `Cc1cc(Nc2cc(Br)cc(OCC(F)(F)F)c2)nc(N)n1`, the IC50 in [1] was found to be 44 µM; in [2], 1.6 µM. Further, the Ratio IC50 in experiment [11] was determined as 27.

With `Cc1cc(Nc2cc(Cl)ccc2C)nc(N)n1`, the IC50 in experiment [1] and in experiment [2] was above 180 µM each time. The compound further came in with an Activity in experiment [9] of 28%.

Regarding `Cc1cc(Nc2ccc(Cl)cc2Cl)nc(N)n1`, the IC50 in experiment [1] and in experiment [2] was above 180 µM each time. The compound also gave an Activity in experiment [9] of 28%.

Turning to `Cc1cc(Nc2cccc(Br)c2)nc(N)n1`, the half-inhibitory concentration (IC50) in experiment [1] was above 180 µM. The inhibition in experiment [4] is 41%.

`Nc1nccc(Nc2cc(Cl)cc(Cl)c2)n1`: the IC50 in experiment [1] was above 180 µM; in experiment [2], 13 µM. For the same compound, the inhibition result in [3] is “Active”.

For `Cc1cc(Nc2cccc(S(F)(F)(F)(F)F)c2)nc(N)n1`, in [1], the half-inhibitory concentration (IC50) is above 180 µM. In addition, in [4], the inhibition was 23%.

For `Cc1nc(N)cc(Nc2cc(Cl)cc(Br)c2)n1`, the IC50 in experiment [1] is above 180 µM. Moreover, the inhibition in experiment [4] came out at 24%.

`Cc1cc(Nc2cc(Cl)cc(-c3ccc(F)c(Cl)c3)c2)nc(N)n1`: the IC50 was above 180 µM in experiment [1], 3.2 µM in experiment [5] and 157 µM in [2].

Regarding `Cc1cc(Nc2cc(Cl)cc(Cl)c2)ncn1`, the IC50 in experiment [1] and in experiment [2] was above 180 µM throughout. Further, the inhibition entry in [3] was “inactive”.

As to `COC(=O)c1cc(Nc2cc(C)nc(N)n2)cc(C(=O)OC)c1`, the IC50 in experiment [1] was above 180 µM. Further, the inhibition in experiment [4] was determined as 40%.

As to `Cc1cc(Nc2cc(Cl)c(F)c(Cl)c2)nc(N)n1`, the IC50 in [2] came out at 1.5 µM. The Ratio IC50 in experiment [11] is above 100.

`Nc1cnccc1Nc1cc(Cl)cc(Cl)c1`: in experiment [1], the IC50 was above 180 µM. Also, in [4], the inhibition was 21%.

As to `Cc1cc(Nc2cc(Cl)cc(-c3cc4ccccc4o3)c2)nc(N)n1`, in [1], the half-maximal inhibitory concentration (IC50) was above 63 µM. For the same compound, the inhibition in [12] stood at 23%.

For the compound `Nc1nc(Nc2cc(Cl)cc(Cl)c2)cc(-c2ccccc2)n1`, the half-inhibitory concentration (IC50) in experiment [1] is above 21 µM. Besides, the inhibition in [7] stood at 24%.

As to `Cc1cc(Nc2cc(Cl)ccc2Cl)nc(N)n1`, the IC50 in experiment [1] is above 180 µM; in [2], 115 µM. In experiment [9], this compound came in with an Activity of 23%.

`Cc1cc(Nc2cccc(Cl)c2Cl)nc(N)n1`: the IC50 was above 180 µM in experiment [1] and 137 µM in experiment [2]. The Activity in [9] is reported as 27%.

As to `Cc1cc(Nc2cc(Cl)cc(-c3ccc(N(C)C)cc3)c2)nc(N)n1`, in [1], the IC50 was above 180 µM. Further, the inhibition in [4] stood at 34%.

Consider `Cc1cc(Nc2cc(Cl)c(Oc3ccccc3)c(Cl)c2)nc(N)n1`, for which the half-inhibitory concentration (IC50) in experiment [1] was above 180 µM. For the same compound, the inhibition in [4] was 38%.

Consider `Cc1cc(NCCc2cc(Cl)cc(Cl)c2)nc(N)n1`, for which the IC50 in experiment [2] was determined as 28 µM. Besides, in [6], the inhibition turned out to be 29%.

Take `Cc1cc(Nc2cc(Br)cc(Br)c2)nc(N)n1`: the IC50 in [2] came to 1.9 µM. In addition, the inhibition in [6] is 31%. The Ratio IC50 in experiment [11] is above 100.

As to `Cc1cc(Nc2cc(C(F)(F)F)ccc2Cl)nc(N)n1`, the values for the IC50 in [1] and in experiment [2] were above 180 µM and 199 µM, respectively. Moreover, the Activity in experiment [9] is 28%.

With `Cc1cc(Nc2cccc(Cl)c2C)nc(N)n1`, the IC50 in [1] and in experiment [2] was above 180 µM in each case. This compound also showed an Activity in experiment [9] of 29%.

As for `Cc1cc(Nc2cc(S(C)(=O)=O)cc(S(C)(=O)=O)c2)nc(N)n1`, the IC50 in [2] stood at 1.5 µM. In experiment [6], the inhibition is 39%.

Take `Cc1cc(Nc2ccc(F)c(F)c2)nc(N)n1`: the IC50 in experiment [1] was above 180 µM. In [4], the inhibition worked out at 33%. In experiment [9], this compound showed an Activity of 25%.

In the case of `Cc1cc(Nc2cc(Cl)c(O)c(Cl)c2)nc(N)n1`, in [1], the IC50 was above 180 µM. Further, the inhibition in experiment [4] is 33%.

In the case of `Cc1cc(Nc2cc(Br)c(F)c(Br)c2)nc(N)n1`, the IC50 in experiment [2] is 1.6 µM. Further, in experiment [6], the inhibition was 43%.

For `CC(=O)c1ccc(-c2cc(Cl)cc(Nc3cc(C)nc(N)n3)c2)cc1`, in experiment [1], the IC50 was above 21 µM. In addition, in experiment [7], the inhibition stood at 28%.

For the compound `Cc1nc(N)nc(Nc2cc(Cl)cc(Cl)c2)c1C`, the IC50 in experiment [2] turned out to be 4.8 µM. Moreover, in experiment [6], the inhibition was determined as 25%.

As for `CCc1cc(Nc2cc(Cl)cc(Cl)c2)nc(N)n1`, in experiment [2], the 50% inhibitory concentration (IC50) worked out at 3 µM. In [6], the inhibition worked out at 36%.
